Consider 22 molecules from ChEMBL document CHEMBL1126587, “Novel 6-alkoxypurine 2',3'-dideoxynucleosides as inhibitors of the cytopathic effect of the human immunodeficiency virus” (J Med Chem, 1993).

The test system of test [1] is MT4. Briefly: Anti-Human immunodeficiency virus activity against MT-4 cells. In kind it is functional, cell-based. The procedure, abridged: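 MT4 cells infected with HTLV-IIIB at 100-fold TCID50 (100-fold the virus stock concentration giving 50% growth inhibition), compound present for 5 days. IC50 from cell growth protection. Each compound run in triplicate at least five times.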

Test [2] has as its system MT4. Briefly: Effect of Erythro-9-(2-Hydroxy-3-nonyl) adenine (EHNA) on the Anti-HIV activity in MT-4 cells. In kind it is functional, cell-based, Homo sapiens. The procedure, abridged: (§1)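 Anti-HIV-1 assay in MT4 cells infected with 100-fold TCID50 HTLV-IIIB over 5 days, run with EHNA or coformycin at 0.1 or 1.0 μM to block deaminase; control wells received PBS in their place. IC50 determined; triplicates, at least five runs.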

In test [3] the test system is MT4. Briefly: Effect of Phosphate buffered saline on the Anti-HIV activity in MT-4 cells. In kind it is functional, cell-based. As to conditions: Homo sapiens. The procedure, abridged: as §1
The subject of test [4] is MT4. Kind of test: Effect of Coformycin on the Anti-HIV activity in MT-4 cells. As to conditions: Homo sapiens. It is filed as functional, cell-based. The essentials:
as §1

The subject of test [5] is L cells. Briefly: Percentage of L cell growth at 100 uM nucleosides after 4 days. In kind it is functional, Mus musculus, L929. The procedure, abridged:
(§2)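 Human sternal marrow D-98 cells or mouse connective tissue L cells exposed to 100 μM nucleoside for 4 days. Growth expressed as % of untreated control, which underwent at least three doublings.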

Test [6] in a line: Percentage of D98 cell growth at 100 uM nucleosides after 4 days. It is filed as functional, Homo sapiens. The essentials:
as §2

For test [7], the system named is MT4. Briefly: Percentage of MT-4 cell growth was calculated at 100 uM nucleosides after 5 days. In kind it is functional, Homo sapiens. The procedure, abridged:
(§3)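 MT4 cells exposed to 100 μM nucleoside for 5 days, growth given as % of untreated control, which underwent at least three doublings.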

The test system of test [8] is L cells. Kind of test: (§4) Percentage of control cell growth was calculated at 100 uM nucleosides after 4 days. It is filed as functional, Mus musculus, L929. The essentials:
as §2

A short description of test [9]: as §4. It is filed as functional, Homo sapiens. The procedure, abridged: as §2
The subject of test [10] is MT4. Kind of test: Percentage of control cell growth was calculated at 100 uM nucleosides after 5 days. It is filed as functional, Homo sapiens. The essentials: as §3
Test [11] concerns MT4. Briefly: Effect of Coformycin on the Anti-HIV activity in MT-4 cells at 0.10 uM. In kind it is functional, cell-based. As to conditions: Homo sapiens. The procedure, abridged: as §1
Test [12] concerns MT4. Kind of test: Effect of Erythro-9-(2-Hydroxy-3-nonyl) adenine (EHNA) on the Anti-HIV activity in MT-4 cells at 1.0 uM. As to conditions: Homo sapiens. In kind it is functional, cell-based. The procedure, abridged:
as §1

For test [13], the system named is MT4. Briefly: Effect of Erythro-9-(2-Hydroxy-3-nonyl) adenine (EHNA) on the Anti-HIV activity in MT-4 cells at 0.10 uM. In kind it is functional, cell-based. As to conditions: Homo sapiens. The procedure, abridged: as §1
Test [14] has as its system MT4. Kind of test: Effect of Coformycin on the Anti-HIV activity in MT-4 cells at 1.0 uM. It is filed as functional, cell-based. As to conditions: Homo sapiens. The essentials: as §1

The structures appear in SMILES notation. Where “and” joins values, the source holds several entries; their conditions need not be identical. Equal entries are not always repeated. Some results are limits rather than exact numbers.

Turning to `CCCCOc1ncnc2c1ncn2C1CCC(CO)O1` (stereo not given), the IC50 in the test on MT4 [1] was 70 µM; in the test on MT4 [2] (mt4), 26 µM and 70 µM; with MT4 [3], 38 µM; in the test on MT4 [4], above 200 µM. In addition, the Control in the test on L cells [5] is reported as 68%; in test [6], 85%; in the test on MT4 [7], 100%.
With `CCCC(C)Oc1ncnc2c1ncn2C1CCC(CO)O1` (stereo not given), in the test with MT4 [1], the IC50 stood at 80 µM. The results for the Control (with L cells [5]; in [6]; in the test with MT4 [7]) were 67%, 81% and 100%, respectively.
As to `CCCCCCCCCOc1ncnc2c1ncn2C1CCC(CO)O1` (stereo not given), the IC50 in the test with MT4 [1] was above 5 µM. Also, the Control in the test with L cells [8] was 23%; in test [9] it was 27%.
Consider `C/C=C/COc1ncnc2c1ncn2C1CCC(CO)O1` (stereo not given), for which the IC50 with MT4 [1] is 59 µM; in the test with MT4 [2] (Homo sapiens, MT4), 50 µM; with MT4 [2] (mt4), 80 µM; in the test on MT4 [3], 70 µM; in the test on MT4 [4] it was above 200 µM. Also, the Control is listed as 58% with L cells [5], 35% in test [6] and 100% in the test on MT4 [7].
Take `CCCCCCCOc1ncnc2c1ncn2C1CCC(CO)O1` (stereo not given): half-maximal inhibition with MT4 [1] (IC50) required 25 µM. The results for the Control (with L cells [8]; in [9]) were 34% and 47%, respectively.
Regarding `CC(C)Oc1ncnc2c1ncn2C1CCC(CO)O1` (stereo not given), the IC50 in the test on MT4 [1] came out at 100 µM. Further, the values for the Control (in the test with L cells [5]; in test [6]; with MT4 [7]) were 72%, 74% and 100%, respectively.
Take `CCOc1ncnc2c1ncn2C1CCC(CO)O1` (stereo not given): the IC50 with MT4 [1] is above 100 µM. Moreover, the figures for the Control (in the test on L cells [5]; in [6]; with MT4 [7]) were 90%, 82% and 100%, respectively.
Turning to `CCCCCCOc1ncnc2c1ncn2C1CCC(CO)O1` (stereo not given), the IC50 in the test on MT4 [1] was 18 µM; with MT4 [2] it was 25 µM and 60 µM; with MT4 [3] it was 24 µM; in the test with MT4 [4], above 200 µM. For the same molecule, the Control in the test on L cells [5] is 42%; in test [6], 54%; with MT4 [7], 100%.
`CCCOc1ncnc2c1ncn2C1CCC(CO)O1` (stereo not given) yielded an IC50 with MT4 [1] above 100 µM. Besides, the Control in the test with L cells [5] is 87%; in test [6], 87%; with MT4 [7], 100%.
On to `OCC1CCC(n2cnc3c(OCC(F)(F)F)ncnc32)O1` (stereo not given), for which the IC50 in the test on MT4 [1] is above 100 µM. For the same molecule, the results for the Control (in the test on L cells [5]; in [6]; with MT4 [7]) were 82%, 82% and 100%, respectively.
`CCCCCOc1ncnc2c1ncn2C1CCC(CO)O1` (stereo not given) returned an IC50 with MT4 [1] of 50 µM. Besides, the figures for the Control (in the test on L cells [5]; in test [6]; with MT4 [7]) were 48%, 60% and 100%, respectively.
`CCCCCCCCOc1ncnc2c1ncn2C1CCC(CO)O1` (stereo not given) had an IC50 with MT4 [1] above 32 µM. Besides, the Control with L cells [8] is on record as 28%; in [9], 29%.
Regarding `C=CCOc1ncnc2c1ncn2C1CCC(CO)O1` (stereo not given), 97 µM corresponded to half-maximal inhibition with MT4 [1] (IC50). Also, the Control with L cells [5] was 70%; in test [6], 68%; in the test on MT4 [7] it was 100%.
With `COc1ncnc2c1ncn2C1CCC(CO)O1` (stereo not given), in the test with MT4 [1], the IC50 was above 100 µM. Also, the Control with L cells [5] is 96%; in test [6], 97%; in the test on MT4 [7] it was 100%.
In the test on MT4 [1], `CCCCCCCCCCOc1ncnc2c1ncn2C1CCC(CO)O1` (stereo not given) returned an IC50 above 5 µM. The Control is recorded as 6% in the test on L cells [8], below 1% in [9] and 20% with MT4 [10].
In the test with MT4 [1], `CCC(CC)Oc1ncnc2c1ncn2C1CCC(CO)O1` (stereo not given) displayed an IC50 above 100 µM. In addition, the values for the Control (in the test with L cells [5]; in test [6]; with MT4 [7]) were 68%, 60% and 100%, respectively.
On the same counts, the results for `OCC1CCC(n2cnc3c(OCCF)ncnc32)O1` (stereo not given) are above 100 µM, 100%, 76% and 100%.
For `CC[C@@H](C)Oc1ncnc2c1ncn2[C@H]1CC[C@@H](CO)O1`, in that order: above 100 µM, 81%, 81% and 100%.
On to `CCC(C)Oc1ncnc2c1ncn2[C@H]1CC[C@@H](CO)O1` (stereo not given in full), for which the IC50 with MT4 [1] was above 100 µM. Further, the Control in the test with L cells [5] is 77%; in [6], 77%; in the test with MT4 [7], 100%.
On to `CC(C)COc1ncnc2c1ncn2C1CCC(CO)O1` (stereo not given), for which half-maximal inhibition with MT4 [1] (IC50) was put at 52 µM. Moreover, the figures for the Control (in the test with L cells [5]; in test [6]; in the test with MT4 [7]) were 98%, 98% and 100%, respectively.
Take `CC[C@H](C)Oc1ncnc2c1ncn2[C@H]1CC[C@@H](CO)O1`: the IC50 in the test with MT4 [1] was 80 µM. In addition, the figures for the Control (with L cells [5]; in test [6]; in the test on MT4 [7]) were 85%, 81% and 100%, respectively.
As to `O=c1[nH]cnc2c1ncn2[C@H]1CC[C@@H](CO)O1` [DIDANOSINE], the IC50 in the test with MT4 [1] was 23 µM; in the test on MT4 [11], 28 µM; in the test on MT4 [3], 30 µM; in the test with MT4 [12], 31 µM; with MT4 [13], 30 µM; in the test with MT4 [14], 39 µM. Moreover, the Control in the test on L cells [5] is 100%; in test [6], 97%; in the test on MT4 [7], 100%.
